Data published in ChEMBL document CHEMBL1955737, “Diarylpyrimidine-dihydrobenzyloxopyrimidine hybrids: new, wide-spectrum anti-HIV-1 agents active at (sub)-nanomolar level” (J Med Chem, 2011).

What was measured:
[1] = system: Human immunodeficiency virus 1; assay: Antiviral activity against wild type HIV 1 NL4-3 infected in human MT4 cells assessed as inhibition of virus-induced cytopathic effect after 5 days by MTT assay; type: functional, organism-based; conditions: Human immunodeficiency virus 1, NL4-3, MT4, 120 h
[2] = system: Human immunodeficiency virus 1; assay: Resistance ratio of EC50 for HIV 1 harboring reverse transcriptase K103N mutant infected in human MT4 cells to EC50 for wild type HIV 1 NL4-3 infected in human MT4 cells; type: functional
How it was run: (§1)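 Fold change is the EC50 against the mutant strain (K103N, Y181C, Y188L or IRLL98) divided by the EC50 against wild-type NL4-3. Both EC50s come from MT-4 cells infected in the presence of a range of drug concentrations, with MTT viability read at day 5. Values are means of at least two experiments.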

[3] = Selectivity index, ratio of CC50 for human MT4 cells to EC50 for HIV 1 NL4-3; type: toxicity, cell-based; conditions: read-out: Ratio CC50/EC50
How it was run: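 CC50 from mock-infected MT-4 cells and EC50 against HIV-1 NL4-3 in infected MT-4 cells, both by day-5 MTT viability read-out; index computed as CC50/EC50(NL4-3); means of at least two experiments.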

[4] = system: Human immunodeficiency virus 1; assay: Antiviral activity against HIV 1 harboring reverse transcriptase Y181C mutant infected in human MT4 cells assessed as inhibition of virus-induced cytopathic effect after 5 days by MTT assay; type: functional, organism-based; conditions: Human immunodeficiency virus 1, MT4, 120 h
How it was run: (§2)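 MT-4 cells (NIH AIDS Reagent Program) infected with the mutant HIV-1 strain in the presence of a range of drug concentrations. Mutant strains were from the MRC Centralised Facility for AIDS Reagents; IRLL98 carries K101Q, Y181C and G190A. Viable cells were counted by MTT colorimetry at day 5 post-infection. […] Values are means of at least two experiments.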

[5] = Cytotoxicity against human MT4 cells assessed as cell viability by MTT assay; type: cell-based
[6] = system: Human immunodeficiency virus 1; assay: Antiviral activity against HIV 1 harboring reverse transcriptase K103N mutant infected in human MT4 cells assessed as inhibition of virus-induced cytopathic effect after 5 days by MTT assay; type: functional, organism-based; conditions: Human immunodeficiency virus 1, MT4, 120 h
[7] = system: Human immunodeficiency virus type 1 reverse transcriptase (Human immunodeficiency virus 1), Q72547 [K103N]
[8] = target: Human immunodeficiency virus type 1 reverse transcriptase (Human immunodeficiency virus 1) (UniProt Q72547)
[9] = system: Human immunodeficiency virus type 1 reverse transcriptase (Human immunodeficiency virus 1), Q72547 [Y181I]
[10] = system: Human immunodeficiency virus 1; assay: Ratio of ID50 for HIV 1 reverse transcriptase K103N mutant to ID50 for wild type HIV 1 NL4-3 reverse transcriptase
How it was run: (§3)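 Recombinant HIV-1 RT (wild type or K103N, L100I, Y181I or Y188L), purified to >95%, at 2-4 nM. RNA-dependent DNA polymerase assay with 0.5 μg poly(rA)/oligo(dT) 10:1 (0.3 μM 3'-OH ends) and 10 μM [3H]dTTP in 8% final DMSO. Initial velocities were taken from aliquots sampled every 2 min. […] The ratio is mutant ID50 over wild-type ID50. Means of at least three experiments.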

[11] = system: Human immunodeficiency virus 1; assay: Antiviral activity against HIV 1 harboring reverse transcriptase Y188L mutant infected in human MT4 cells assessed as inhibition of virus-induced cytopathic effect after 5 days by MTT assay; type: functional, organism-based; conditions: Human immunodeficiency virus 1, MT4, 120 h
[12] = system: Human immunodeficiency virus type 1 reverse transcriptase (Human immunodeficiency virus 1), Q72547 [L100I]
[13] = system: Human immunodeficiency virus 1; assay: Ratio of ID50 for HIV 1 reverse transcriptase L100I mutant to ID50 for wild type HIV 1 NL4-3 reverse transcriptase; how it was run: as §3
[14] = system: Human immunodeficiency virus 1; assay: Resistance ratio of EC50 for HIV 1 harboring reverse transcriptase Y181C mutant infected in human MT4 cells to EC50 for wild type HIV 1 NL4-3 infected in human MT4 cells; type: functional; how it was run: as §1
[15] = system: Human immunodeficiency virus 1; assay: Resistance ratio of EC50 for HIV 1 harboring reverse transcriptase Y188L mutant infected in human MT4 cells to EC50 for wild type HIV 1 NL4-3 infected in human MT4 cells; type: functional; how it was run: as §1
[16] = system: Human immunodeficiency virus 1; assay: Ratio of ID50 for HIV 1 reverse transcriptase Y181I mutant to ID50 for wild type HIV 1 NL4-3 reverse transcriptase; how it was run: as §3
[17] = system: Human immunodeficiency virus 1; assay: Ratio of ID50 for HIV 1 reverse transcriptase Y188L mutant to ID50 for wild type HIV 1 NL4-3 reverse transcriptase; how it was run: as §3
[18] = system: Human immunodeficiency virus 1; assay: Antiviral activity against multidrug-resistant HIV 1 IRLL98 harboring reverse transcriptase K101Q/Y181C/G190a mutant infected in human MT4 cells assessed as virus-induced cytopathic effect after 5 days by MTT assay; type: functional, organism-based; conditions: Human immunodeficiency virus 1, IRLL98, MT4, 120 h; how it was run: as §2

| Compound | EC50 [1] | Ratio EC50 [2] | selectivity ratio [3] | EC50 [4] | CC50 [5] | EC50 [6] | ID50 [7] | ID50 [8] | ID50 [9] | Ratio [10] | EC50 [11] | ID50 [12] | Ratio [13] | Ratio EC50 [14] | Ratio EC50 [15] | Ratio [16] | Ratio [17] | EC50 [18] |
| --- | --- | --- | --- | --- | --- | --- | --- | --- | --- | --- | --- | --- | --- | --- | --- | --- | --- | --- |
| Cc1c(Cc2c(F)cccc2F)nc(Nc2ccc(C#N)cc2)[nH]c1=O | 244 nM | 6 | > 11.6 | > 2840 nM | > 2840 nM | 1390 nM | 21400 nM | 200 nM | > 80000 nM | 107 | > 2840 nM |  |  |  |  |  |  |  |
| Cc1cnc(Nc2ccc(C#N)cc2)nc1Cc1c(F)cccc1F | 3.3 nM | 27 | > 22500 | 358 nM | > 74300 nM | 88.3 nM | 262 nM | 9 nM | > 80000 nM | 29 | 1020 nM | 2960 nM | 329 | 108 | 308 |  |  |  |
| N#Cc1ccc(Nc2nc(Cc3c(F)cccc3F)cc(=O)[nH]2)cc1 | 344 nM | 0.8 | > 7.3 | 344 nM | > 2500 nM | 290 nM | 2600 nM | 0.8 nM | 56000 nM | 3250 | > 2500 nM | 1600 nM | 2000 | 1 |  | 70000 | 1550 |  |
| O=C1Nc2ccc(Cl)cc2[C@@](C#CC2CC2)(C(F)(F)F)O1 [EFAVIRENZ] | 3.17 nM |  |  | 10.1 nM | 3170 nM | 343 nM |  |  |  |  |  |  |  |  |  |  |  | 634 nM |
| CC(c1ccnc(Nc2ccc(C#N)cc2)n1)c1c(F)cccc1F (stereo unspecified) | 0.5 nM | 55 | 75000 | 44.3 nM | 37500 nM | 27.3 nM | 248 nM | 9 nM | 5910 nM | 28 | 100 nM | 664 nM | 74 | 89 | 200 | 656 | 85 |  |
| N#Cc1ccc(Nc2nccc(Cc3c(F)cccc3F)n2)cc1 | 0.5 nM | 136 | > 155000 | 60.2 nM | > 77600 nM | 68.2 nM | 500 nM | 6 nM | 7470 nM | 83 | 225 nM | 671 nM | 112 | 120 | 450 | 1250 | 306 |  |
| CC(c1cc(Cl)nc(Nc2ccc(C#N)cc2)n1)c1c(F)cccc1F (stereo unspecified) | 1.5 nM | 34 | > 1800 | 154 nM | > 2700 nM | 51.2 nM | 286 nM | 12 nM | 28600 nM | 24 | 836 nM |  |  | 102 | 557 | 2380 | 237 |  |
| Cc1c(Cl)nc(Nc2ccc(C#N)cc2)nc1Cc1c(F)cccc1F | 21.6 nM | 23 | > 125 | 2540 nM | > 2700 nM | 739 nM | 445 nM | 17 nM | > 40000 nM | 26 | > 2700 nM |  |  | 80 |  |  | 371 |  |
| Cc1c(C(C)c2c(F)cccc2F)nc(Nc2ccc(C#N)cc2)[nH]c1=O (stereo unspecified) | 2.9 nM | 21 | 367 | 45.6 nM | 1060 nM | 61.1 nM | 125 nM | 0.4 nM | 1400 nM | 312 | 230 nM | 1000 nM | 2500 | 16 | 79 | 3500 | 172 |  |
| Cc1cnc(Nc2ccc(C#N)cc2)nc1C(C)c1c(F)cccc1F (stereo unspecified) | 0.6 nM | 86 | 119000 | 42.5 nM | 71400 nM | 51.9 nM | 154 nM | 6.9 nM | 5000 nM | 22 | 31.4 nM | 128 nM | 19 | 71 | 52 | 725 | 43 |  |
| CC(c1cc(=O)[nH]c(Nc2ccc(C#N)cc2)n1)c1c(F)cccc1F (stereo unspecified) | 9.1 nM | 6 | > 312 | 88 nM | > 2840 nM | 56.8 nM | 347 nM | 28 nM | 12300 nM | 12 | 653 nM |  |  | 10 | 72 | 438 | 149 |  |
| N#Cc1ccc(Nc2nc(Cl)cc(Cc3c(F)cccc3F)n2)cc1 | 13.4 nM | 13 | > 209 | 561 nM | > 2800 nM | 171 nM | 4360 nM | 59 nM | > 80000 nM | 74 | 1400 nM |  |  | 42 | 105 |  |  |  |
